From ChEMBL document CHEMBL1275429, “Pharmacodynamic characterization of ceftobiprole in experimental pneumonia caused by phenotypically diverse Staphylococcus aureus strains” (Antimicrob Agents Chemother, 2008)
Converted amounts (≈) assume the structure as drawn.

Tests used:
Assay type in all cases: functional
Staphylococcus aureus [1] = experiment: Antimicrobial activity against hospital acquired methicillin-resistant Staphylococcus aureus 56 by broth microdilution method
Outline: (§1)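 Broth microdilution run in triplicate following CLSI guidelines. Isolates were stored at –80°C in double-strength skim milk and subcultured twice on Trypticase soy agar with 5% sheep blood before testing.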

Staphylococcus aureus [2] = experiment: Antimicrobial activity against community acquired methicillin-resistant Staphylococcus aureus 144 by broth microdilution method; outline: as §1
Staphylococcus aureus [3] = experiment: Antimicrobial activity against hospital acquired methicillin-resistant Staphylococcus aureus 149 by broth microdilution method; outline: as §1
Staphylococcus aureus [4] = experiment: Antimicrobial activity against methicillin-susceptible Staphylococcus aureus ATCC 29213 by broth microdilution method; outline: as §1
Staphylococcus aureus [5] = experiment: Antimicrobial activity against hospital acquired methicillin-resistant Staphylococcus aureus 152 by broth microdilution method; outline: as §1
Staphylococcus aureus [6] = experiment: Antimicrobial activity against methicillin-susceptible Staphylococcus aureus ATCC 25923 by broth microdilution method; outline: as §1
Staphylococcus aureus [7] = experiment: Antimicrobial activity against community acquired methicillin-resistant Staphylococcus aureus 146 by broth microdilution method; outline: as §1
Staphylococcus aureus [8] = experiment: Antimicrobial activity against community acquired methicillin-resistant Staphylococcus aureus 147 by broth microdilution method; outline: as §1

| Compound | MIC (Staphylococcus aureus [1]) [µg/mL] | MIC (Staphylococcus aureus [2]) [µg/mL] | MIC (Staphylococcus aureus [3]) [µg/mL] | MIC (Staphylococcus aureus [4]) [µg/mL] | MIC (Staphylococcus aureus [5]) [µg/mL] | MIC (Staphylococcus aureus [6]) [µg/mL] | MIC (Staphylococcus aureus [7]) [µg/mL] | MIC (Staphylococcus aureus [8]) [µg/mL] |
| --- | --- | --- | --- | --- | --- | --- | --- | --- |
| CC(=O)NC[C@H]1CN(c2ccc(N3CCOCC3)c(F)c2)C(=O)O1 [LINEZOLID] | 8 (≈ 23.7 µM) |  |  |  |  |  |  |  |
| CC[C@H]1OC(=O)[C@H](C)[C@@H](O[C@H]2C[C@@](C)(OC)[C@@H](O)[C@H](C)O2)[C@H](C)[C@@H](O[C@@H]2O[C@H](C)C[C@H](N(C)C)[C@H]2O)[C@](C)(O)C[C@@H](C)C(=O)[C@H](C)[C@@H](O)[C@]1(C)O [ERYTHROMYCIN] | 32 (≈ 43.6 µM) | > 32 | > 32 | 1 (≈ 1.36 µM) | 1 (≈ 1.36 µM) | 0.5 (≈ 0.681 µM) | > 32 | > 32 |
| CCC[C@@H]1C[C@@H](C(=O)N[C@@H]([C@H]2O[C@H](SC)[C@H](O)[C@@H](O)[C@H]2O)[C@H](C)Cl)N(C)C1 [CLINDAMYCIN] | 0.25 (≈ 0.588 µM) | > 16 | 0.125 (≈ 0.294 µM) | 0.125 (≈ 0.294 µM) | 0.125 (≈ 0.294 µM) | 0.125 (≈ 0.294 µM) | 0.25 (≈ 0.588 µM) | 0.125 (≈ 0.294 µM) |
| C[C@H]1COc2c(N3CCN(C)CC3)c(F)cc3c(=O)c(C(=O)O)cn1c23.C[C@H]1COc2c(N3CCN(C)CC3)c(F)cc3c(=O)c(C(=O)O)cn1c23.O [LEVOFLOXACIN] | 0.25 | 0.5 | 8 | 0.25 | 0.25 | 0.25 | 8 | 8 |
| C[C@H]1c2cccc(O)c2C(=O)C2=C(O)[C@]3(O)C(=O)C(C(N)=O)=C(O)[C@@H](N(C)C)[C@@H]3[C@@H](O)[C@@H]21.O [DOXYCYCLINE] | 8 | 0.5 | 0.5 | 0.5 | 0.5 | 0.25 | 2 | 2 |
